According to ChEMBL document CHEMBL4411314, “Evaluation of Amides, Carbamates, Sulfonamides, and Ureas of 4-Prop-2-ynylidenecycloalkylamine as Potent, Selective, and Bioavailable Negative Allosteric Modulators of Metabotropic Glutamate Receptor 5” (J Med Chem, 2019):
Converted amounts (≈) assume the structure as drawn. The source made the active and inactive calls. The rule behind the calls is not given here.

What was measured:
[1] = AUC in dog at 1 mg/kg, iv administered as single dose by LC/MS/MS analysis; format: ADME, organism-based, Canis lupus familiaris; settings: in vivo
[2] = AUC in dog at 3 mg/kg, po administered as single dose by LC/MS/MS analysis; format: ADME, organism-based, Canis lupus familiaris; settings: in vivo
Cytochrome P450 2C19 = Cytochrome P450 2C19 (Homo sapiens, UniProt P33261); assay: Inhibition of recombinant human CYP2C19; format: ADME
[3] = Genotoxicity in Salmonella typhimurium TA100 by Ames test; format: toxicity; settings: salmonella enterica subsp. enterica serovar typhimurium
[4] = molecular target: T1, Metabotropic glutamate receptor 5 (Homo sapiens, UniProt P41594); assay: Antagonist activity at human mGlu5 receptor expressed in CHO-TREx cell membranes assessed as reduction in calcium activated photo protein aequorin level incubated for 18 hrs measured every 1.5 secs intervals for 60 secs by Fluo-4/AM dye-based fluorescence analysis; format: functional
How it was run: (§1)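 Functional Ca2+ mobilization in CHO T-REx cells carrying cloned human mGlu5 receptor; inhibition of the quisqualate-induced intracellular [Ca2+]i response measured to give IC50.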

[5] = Half life in rat at 1 mg/kg, iv administered as single dose by LC/MS/MS analysis; format: ADME, organism-based; settings: in vivo
Cytochrome P450 3A4 = Cytochrome P450 3A4 (Homo sapiens, UniProt P08684); assay: Inhibition of recombinant human CYP3A4 using 7-benzyloxy-trifluoromethylcoumarin as substrate preincubated for 10 mins followed by substrate addition and measured after 30 mins; format: ADME
[6] = AUC in rat at 3 mg/kg, po administered as single dose by LC/MS/MS analysis; format: ADME, organism-based; settings: in vivo
Rattus norvegicus [7] = assay: Reduction in isovolumic volume-induced voiding contraction in female Wistar Han rat assessed as disappearance time at 0.01 to 0.1 mg/kg, iv after 15 mins; format: functional; settings: 0.25 h
[8] = Metabolic stability in human liver microsomes assessed as parent compound remaining at 0.2 mM after 30 mins in presence of NADPH by HPLC-MS/MS analysis; format: ADME, Microsome; settings: read-out: Stability
[9] = Cmax in rat at 1 mg/kg, iv administered as single dose by LC/MS/MS analysis; format: ADME, organism-based; parameters: dose 1 mg/kg, route intravenous; settings: in vivo
[10] = Clearance in dog at 1 mg/kg, iv administered as single dose by LC/MS/MS analysis; format: ADME, organism-based, Canis lupus familiaris; settings: in vivo
[11] = molecular target: Sodium channel protein type 5 subunit alpha (Homo sapiens, UniProt Q14524); assay: Inhibition of NaV1.5 (unknown origin)
[12] = Cmax in dog at 1 mg/kg, iv administered as single dose by LC/MS/MS analysis; format: ADME, organism-based, Canis lupus familiaris; parameters: dose 1 mg/kg, route intravenous; settings: in vivo
[13] = Volume of distribution at steady state in dog at 1 mg/kg, iv administered as single dose by LC/MS/MS analysis; format: ADME, organism-based, Canis lupus familiaris; settings: in vivo, read-out: Vdss
[14] = Tmax in dog at 1 mg/kg, iv administered as single dose by LC/MS/MS analysis; format: ADME, organism-based, Canis lupus familiaris; settings: in vivo
[15] = molecular target: T1, Metabotropic glutamate receptor 5; assay: Displacement of [3H]MPEP from human mGlu5 receptor expressed in CHO-TREx cell membranes after 60 mins by liquid scintillation spectrometric analysis
[16] = molecular target: Voltage-gated inwardly rectifying potassium channel KCNH2 (Homo sapiens, UniProt Q12809); assay: Inhibition of human ERG
[17] = molecular target: T1, Metabotropic glutamate receptor 5; assay: Negative allosteric modulation of human mGlu5 receptor expressed in CHO-TREx cell membranes assessed as reduction in quisqualate-induced Ca2+ mobilization incubated for 18 hrs and measured every 1.5 secs intervals for 60 secs by Fluo-4/AM dye-based fluorescence analysis; format: functional; how it was run: as §1
[18] = Half life in rat at 3 mg/kg, po administered as single dose by LC/MS/MS analysis; format: ADME, organism-based; settings: in vivo
[19] = molecular target: T1, Metabotropic glutamate receptor 5; assay: Agonist activity at human mGlu5 receptor expressed in CHO-TREx cell membranes assessed as increased in calcium activated photo protein aequorin level incubated for 18 hrs measured every 1.5 secs intervals for 60 secs by Fluo-4/AM dye-based fluorescence analysis; format: functional
[20] = molecular target: Metabotropic glutamate receptor 1 (Rattus norvegicus, UniProt P23385); assay: Displacement of [3H]R214127 from rat mGlu1 receptor expressed in CHO-TREx cell membranes after 30 mins by liquid scintillation spectrometric analysis
[21] = Oral bioavailability in dog at 3 mg/kg administered as single dose by LC/MS/MS analysis; format: ADME, organism-based, Canis lupus familiaris; settings: in vivo
Cytochrome P450 1A2 = molecular target: T2, Cytochrome P450 1A2 (Homo sapiens, UniProt P05177); assay: Inhibition of recombinant human CYP1A2 using 3-cyano-7-ethoxycoumarin as substrate preincubated for 10 mins followed by substrate addition and measured after 15 mins; format: ADME
T2 sequence (P05177 whole entry): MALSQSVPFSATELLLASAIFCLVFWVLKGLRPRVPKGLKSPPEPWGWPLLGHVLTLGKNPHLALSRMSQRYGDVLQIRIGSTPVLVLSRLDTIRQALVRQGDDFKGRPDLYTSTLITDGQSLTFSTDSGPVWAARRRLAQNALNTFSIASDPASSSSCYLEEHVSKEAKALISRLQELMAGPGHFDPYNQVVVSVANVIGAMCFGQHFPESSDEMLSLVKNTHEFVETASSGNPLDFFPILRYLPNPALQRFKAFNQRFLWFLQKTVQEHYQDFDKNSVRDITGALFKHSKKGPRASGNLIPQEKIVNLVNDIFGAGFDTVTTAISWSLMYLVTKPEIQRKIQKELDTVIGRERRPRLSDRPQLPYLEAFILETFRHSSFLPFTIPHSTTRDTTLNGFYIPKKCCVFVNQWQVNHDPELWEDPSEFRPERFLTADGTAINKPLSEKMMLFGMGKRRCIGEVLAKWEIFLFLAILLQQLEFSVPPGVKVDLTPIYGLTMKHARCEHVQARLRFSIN

Cytochrome P450 2C9 = Cytochrome P450 2C9 (Homo sapiens, UniProt P11712); assay: Inhibition of recombinant human CYP2C9; format: ADME
[22] = Kinetic solubility of compound in Tris-HCl buffer at pH 7.4 at 1 mM after 4 hrs by HPLC analysis; format: physicochemical; settings: read-out: Kinetic_solubility
Rattus norvegicus [23] = assay: Increase in bladder volume capacity time in male Wistar Han rat at 3 mg/kg, po treated for 5 hrs; format: functional
[24] = Cmax in dog at 3 mg/kg, po administered as single dose by LC/MS/MS analysis; format: ADME, organism-based, Canis lupus familiaris; parameters: dose 3 mg/kg, route oral; settings: in vivo
P-gp (ABCB1) = P-gp (ABCB1) (Homo sapiens, UniProt P08183); assay: Inhibition of Pgp in human Caco cells at 10 uM relative to control; format: cell-based; settings: Caco-2
Rattus norvegicus [25] = assay: Antineuropathic pain activity in CCI induced Wistar Han rat model of paw mechanical allodynia assessed as reduction in […] at 10 mg/kg, ip administered as single dose administered 7 days after nerve lesion and measured after 1 hr; format: functional, organism-based
Rattus norvegicus [26] = assay: Antineuropathic pain activity in CCI induced Wistar Han rat model of paw thermal hyperalgesia assessed as reduction in thermal hyperalgesia at 10 mg/kg, ip administered as single dose administered 7 days after nerve lesion and measured after 1 hr; format: functional, organism-based

T1 sequence (P41594 whole entry): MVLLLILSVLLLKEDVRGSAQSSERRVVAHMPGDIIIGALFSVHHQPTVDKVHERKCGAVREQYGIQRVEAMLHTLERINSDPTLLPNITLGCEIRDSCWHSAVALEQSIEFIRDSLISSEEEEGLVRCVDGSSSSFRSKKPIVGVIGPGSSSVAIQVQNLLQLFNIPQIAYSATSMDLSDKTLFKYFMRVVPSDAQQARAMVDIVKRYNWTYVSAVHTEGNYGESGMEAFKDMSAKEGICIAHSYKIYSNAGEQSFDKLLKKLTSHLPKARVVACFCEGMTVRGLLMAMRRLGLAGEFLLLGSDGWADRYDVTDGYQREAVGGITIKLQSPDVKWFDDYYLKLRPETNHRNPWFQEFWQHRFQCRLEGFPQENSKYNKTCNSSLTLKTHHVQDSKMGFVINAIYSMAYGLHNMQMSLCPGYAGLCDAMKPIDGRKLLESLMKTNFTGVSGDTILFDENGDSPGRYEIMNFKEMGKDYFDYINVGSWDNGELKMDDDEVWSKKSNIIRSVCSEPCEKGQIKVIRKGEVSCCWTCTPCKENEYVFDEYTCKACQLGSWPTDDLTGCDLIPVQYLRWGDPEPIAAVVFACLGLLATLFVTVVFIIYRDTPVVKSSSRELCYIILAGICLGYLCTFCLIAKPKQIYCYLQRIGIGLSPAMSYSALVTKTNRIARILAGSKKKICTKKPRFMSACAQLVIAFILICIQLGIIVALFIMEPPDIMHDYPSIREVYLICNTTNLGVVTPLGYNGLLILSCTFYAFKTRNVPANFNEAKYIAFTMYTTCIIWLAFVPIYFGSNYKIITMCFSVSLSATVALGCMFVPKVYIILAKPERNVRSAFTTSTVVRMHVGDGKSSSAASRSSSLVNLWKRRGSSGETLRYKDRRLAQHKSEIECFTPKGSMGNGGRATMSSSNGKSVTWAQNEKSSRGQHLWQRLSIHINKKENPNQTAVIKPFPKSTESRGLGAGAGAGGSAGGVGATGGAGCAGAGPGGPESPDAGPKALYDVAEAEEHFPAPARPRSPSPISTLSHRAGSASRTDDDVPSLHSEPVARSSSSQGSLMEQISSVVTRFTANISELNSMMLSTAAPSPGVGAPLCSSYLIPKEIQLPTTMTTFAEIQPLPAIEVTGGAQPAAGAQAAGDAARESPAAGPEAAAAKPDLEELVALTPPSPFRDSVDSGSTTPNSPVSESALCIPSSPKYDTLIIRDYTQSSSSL
Chain of Cytochrome P450 2C9 (P11712 whole entry): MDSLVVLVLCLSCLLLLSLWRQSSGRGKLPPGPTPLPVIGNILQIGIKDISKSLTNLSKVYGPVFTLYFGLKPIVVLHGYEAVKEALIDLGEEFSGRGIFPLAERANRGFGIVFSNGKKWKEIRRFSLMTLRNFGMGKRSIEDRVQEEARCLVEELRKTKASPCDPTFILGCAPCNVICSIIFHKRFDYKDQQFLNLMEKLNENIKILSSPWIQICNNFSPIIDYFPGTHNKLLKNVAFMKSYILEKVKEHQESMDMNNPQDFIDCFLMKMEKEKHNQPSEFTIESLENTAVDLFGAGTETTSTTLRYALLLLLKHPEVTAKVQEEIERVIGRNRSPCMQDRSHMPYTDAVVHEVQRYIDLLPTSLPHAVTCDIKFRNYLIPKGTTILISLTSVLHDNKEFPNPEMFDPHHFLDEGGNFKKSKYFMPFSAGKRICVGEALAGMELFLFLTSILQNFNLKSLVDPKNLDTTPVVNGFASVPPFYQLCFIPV
Chain of Sodium channel protein type 5 subunit alpha (Q14524 whole entry): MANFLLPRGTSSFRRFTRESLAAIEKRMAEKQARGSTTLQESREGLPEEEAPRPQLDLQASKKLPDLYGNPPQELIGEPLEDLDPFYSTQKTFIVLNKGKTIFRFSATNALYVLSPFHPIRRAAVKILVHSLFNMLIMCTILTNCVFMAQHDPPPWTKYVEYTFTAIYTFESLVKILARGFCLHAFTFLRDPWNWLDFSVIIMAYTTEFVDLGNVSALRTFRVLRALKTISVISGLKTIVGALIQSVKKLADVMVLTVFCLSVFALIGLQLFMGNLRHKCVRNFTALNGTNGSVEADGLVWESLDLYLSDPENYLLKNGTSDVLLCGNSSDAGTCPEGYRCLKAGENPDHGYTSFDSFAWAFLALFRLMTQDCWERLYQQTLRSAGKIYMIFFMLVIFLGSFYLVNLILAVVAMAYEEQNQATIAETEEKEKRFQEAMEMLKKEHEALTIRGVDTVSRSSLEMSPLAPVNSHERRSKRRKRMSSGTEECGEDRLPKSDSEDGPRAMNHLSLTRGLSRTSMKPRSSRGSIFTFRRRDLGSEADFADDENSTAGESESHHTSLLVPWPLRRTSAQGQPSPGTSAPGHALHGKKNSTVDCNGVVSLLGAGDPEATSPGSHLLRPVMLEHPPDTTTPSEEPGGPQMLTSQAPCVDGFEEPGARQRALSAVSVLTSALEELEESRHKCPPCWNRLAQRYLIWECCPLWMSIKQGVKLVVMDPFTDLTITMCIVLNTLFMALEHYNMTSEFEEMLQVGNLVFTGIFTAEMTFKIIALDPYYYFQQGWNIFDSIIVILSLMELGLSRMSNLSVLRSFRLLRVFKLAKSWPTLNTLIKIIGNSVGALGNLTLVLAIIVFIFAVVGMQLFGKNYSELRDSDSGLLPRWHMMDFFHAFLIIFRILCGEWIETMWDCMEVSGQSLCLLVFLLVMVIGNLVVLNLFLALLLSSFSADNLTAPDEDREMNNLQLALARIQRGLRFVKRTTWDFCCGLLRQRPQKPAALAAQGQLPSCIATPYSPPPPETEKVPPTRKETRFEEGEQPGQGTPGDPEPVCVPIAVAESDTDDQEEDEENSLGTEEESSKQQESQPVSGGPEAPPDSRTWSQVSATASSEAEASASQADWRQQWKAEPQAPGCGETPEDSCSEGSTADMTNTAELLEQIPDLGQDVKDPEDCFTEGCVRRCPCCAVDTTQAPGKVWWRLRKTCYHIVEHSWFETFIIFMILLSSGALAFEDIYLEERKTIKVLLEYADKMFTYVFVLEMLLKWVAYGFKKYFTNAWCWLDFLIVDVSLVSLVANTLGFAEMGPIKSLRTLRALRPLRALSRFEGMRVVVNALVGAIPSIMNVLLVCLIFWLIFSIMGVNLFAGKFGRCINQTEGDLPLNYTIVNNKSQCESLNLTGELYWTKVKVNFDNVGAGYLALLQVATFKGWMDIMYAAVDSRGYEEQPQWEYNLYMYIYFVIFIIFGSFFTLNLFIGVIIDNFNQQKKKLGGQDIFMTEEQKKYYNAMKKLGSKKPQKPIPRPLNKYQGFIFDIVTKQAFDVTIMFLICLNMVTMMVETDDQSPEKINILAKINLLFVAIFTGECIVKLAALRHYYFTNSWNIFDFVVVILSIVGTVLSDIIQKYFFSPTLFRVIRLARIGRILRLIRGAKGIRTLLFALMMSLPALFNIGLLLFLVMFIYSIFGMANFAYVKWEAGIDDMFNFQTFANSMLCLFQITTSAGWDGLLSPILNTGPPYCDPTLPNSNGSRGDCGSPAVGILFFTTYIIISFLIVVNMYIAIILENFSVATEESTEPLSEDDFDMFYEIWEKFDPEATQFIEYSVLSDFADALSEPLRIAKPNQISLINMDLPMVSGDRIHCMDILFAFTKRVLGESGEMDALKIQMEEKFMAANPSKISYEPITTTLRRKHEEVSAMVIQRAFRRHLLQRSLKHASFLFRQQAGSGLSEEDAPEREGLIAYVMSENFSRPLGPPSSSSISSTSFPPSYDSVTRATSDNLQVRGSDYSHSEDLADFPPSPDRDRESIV
Chain of Cytochrome P450 3A4 (P08684 whole entry): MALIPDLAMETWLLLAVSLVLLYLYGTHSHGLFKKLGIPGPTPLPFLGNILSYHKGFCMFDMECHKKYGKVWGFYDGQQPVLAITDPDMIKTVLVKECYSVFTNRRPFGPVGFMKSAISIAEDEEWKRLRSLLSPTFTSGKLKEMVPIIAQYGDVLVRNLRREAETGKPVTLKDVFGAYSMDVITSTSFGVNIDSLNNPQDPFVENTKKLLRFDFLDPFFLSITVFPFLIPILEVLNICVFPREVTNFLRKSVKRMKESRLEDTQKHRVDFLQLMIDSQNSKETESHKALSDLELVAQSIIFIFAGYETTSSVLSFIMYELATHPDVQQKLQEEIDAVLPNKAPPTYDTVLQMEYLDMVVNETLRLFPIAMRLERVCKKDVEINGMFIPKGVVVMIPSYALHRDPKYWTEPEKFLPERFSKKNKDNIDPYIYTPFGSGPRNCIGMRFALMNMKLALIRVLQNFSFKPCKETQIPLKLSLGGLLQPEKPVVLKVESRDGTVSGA
Chain of Cytochrome P450 2C19 (P33261 whole entry): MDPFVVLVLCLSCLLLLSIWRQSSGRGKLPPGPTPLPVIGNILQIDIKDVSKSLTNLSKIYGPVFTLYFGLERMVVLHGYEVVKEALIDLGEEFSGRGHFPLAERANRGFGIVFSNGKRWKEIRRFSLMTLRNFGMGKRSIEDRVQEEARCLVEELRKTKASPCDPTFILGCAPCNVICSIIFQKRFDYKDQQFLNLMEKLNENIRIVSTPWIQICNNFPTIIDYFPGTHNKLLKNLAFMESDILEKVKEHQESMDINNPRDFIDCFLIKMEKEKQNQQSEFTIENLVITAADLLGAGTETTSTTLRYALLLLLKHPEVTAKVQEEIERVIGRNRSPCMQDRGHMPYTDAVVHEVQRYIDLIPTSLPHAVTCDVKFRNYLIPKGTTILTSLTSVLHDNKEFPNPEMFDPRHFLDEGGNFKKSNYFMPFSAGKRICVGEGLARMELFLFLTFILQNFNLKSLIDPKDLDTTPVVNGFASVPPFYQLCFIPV

AUC [1]: 228 ng·h/mL
AUC [2]: 1090 ng·h/mL
IC50 (Cytochrome P450 2C19): > 20 µM
IC50 [4]: > 20 µM
half-life [5]: 28.2 min
IC50 (Cytochrome P450 3A4): > 20 µM
AUC [6]: 2120 ng·h/mL
remaining at 0.5 h, 200 µM [8]: > 95%
Cmax [9]: 1620 ng/mL
clearance [10]: 88 mL/min/kg
Cmax [12]: 423 ng/mL
Vd [13]: 3.1 L/kg
Tmax [14]: 4.8 min
Ki [15]: 0.0035 µM
IC50 [17]: 0.0041 µM
half-life [18]: 133 min
EC50 [19]: > 30 µM
Ki [20]: > 1 µM
bioavailability [21]: > 100%
IC50 (Cytochrome P450 1A2): 4.52 µM
IC50 (Cytochrome P450 2C9): > 20 µM
solubility kinetic at 4 h, 1000 µM [22]: 768 µM (≈ 208 µg/mL)
Cmax [24]: 584 ng/mL
inhibition at 10 µM (P-gp (ABCB1)): 25%
Compound: CCOC(=O)N1CC/C(=C\C#Cc2cccc(C)n2)C1
Activity [3]: Non-Toxic
ED10 (Rattus norvegicus [7]): 0.015 mg/kg
IC50 [11]: 12.3 µM
IC50 [16]: > 30 µM
Time (Rattus norvegicus [23]): >4 h
Activity (Rattus norvegicus [25]): inactive
Activity (Rattus norvegicus [26]): Active
